The text below walks through data of paper PMC2745708 (Free radical biology & medicine, 2009).

Assay [1] has as its target NOS1 (Rattus norvegicus, UniProt P29476). As to the kind of experiment: 14-C-L-arginine to 14-C-L-citrulline conversion by purified recombinant NOS1. The class given is biochemical. In a few lines:
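Purified recombinant rat NOS1 or human NOS2 holoprotein at 5 nM. Incubated 60 min at 37°C with 2.9 μM 14C-L-arginine and 10 μM unlabeled L-arginine in 50 mM HEPES pH 7.5, with 10 μM FAD, 1 mM DTT, 100 μM tetrahydrobiopterin, 200 μM NADPH, and graded test compound, in near-dark. Stopped with HEPES pH 5.5/citrulline/EDTA. 14C-citrulline separated on Dowex 50W-X8, scintillation-counted; percent inhibition calculated.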

Assay [2] concerns the target NOS2 (Homo sapiens, UniProt P35228). Put plainly: 14-C-L-arginine to 14-C-L-citrulline conversion by purified recombinant NOS2. The class given is biochemical.
The target of assay [3] is NOS3 (Bos taurus, UniProt P29473). Put plainly: 14-C-L-arginine to 14-C-L-citrulline conversion by purified recombinant NOS3. The class given is biochemical, bovine. The note with it: purified recombinant enzyme. In a few lines: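 Purchased recombinant bovine NOS3, with NOS co-factors and 14C-L-arginine, with or without graded test compound, in near-dark conditions. 14C-L-citrulline formed was separated from 14C-L-arginine on a Dowex 50W-X8 cation-exchange column and counted by scintillation. Activity is given as percent inhibition.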

The subject of assay [4] is Raw 264.7 mouse macrophage cell line. As to the kind of experiment: NO production by interferon-gamma-activated macrophages. The class given is cell-based. Particulars: 0.5, 2.0 or 8.0 μM for 24 hours with 500 units/ml murine interferon gamma. An outline of the steps: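 Raw 264.7 cells kept by serial passage in RPMI-1640 with 10% FBS. Activated 24 h with 500 units/ml murine interferon-gamma, with 0, 0.5, 2.0 or 8.0 μM test compound present throughout. Loaded with 10 μM DAF-FM for 30 min, washed, and fluorescence read at 495/515 nm. NO production given as percent of control; SEM from 6 separate experiments.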

In assay [5] the target is NOS2 oxygenase domain (Homo sapiens, UniProt P35228). As to the kind of experiment: CO binding to reduced NOS2 oxygenase domain heme. The note with it: NOS2 oxygenase domain reduced with dithionite. In a few lines: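 Purified recombinant NOS2 oxygenase domain (about 3 μM final) reduced with dithionite and exposed to CO, with or without test compound. UV/visible spectra recorded, monitoring the ferrous-heme–CO peak at 445 nm.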

Setting [6] is: purified recombinant enzyme, 60 min, 37°C.
Setting [7] is: agent exposed to light for 60 minutes (with light).
Where [8] appears, read: agent not exposed to light (no light).

Chain of NOS2 oxygenase domain (P35228 1-504 limits assumed): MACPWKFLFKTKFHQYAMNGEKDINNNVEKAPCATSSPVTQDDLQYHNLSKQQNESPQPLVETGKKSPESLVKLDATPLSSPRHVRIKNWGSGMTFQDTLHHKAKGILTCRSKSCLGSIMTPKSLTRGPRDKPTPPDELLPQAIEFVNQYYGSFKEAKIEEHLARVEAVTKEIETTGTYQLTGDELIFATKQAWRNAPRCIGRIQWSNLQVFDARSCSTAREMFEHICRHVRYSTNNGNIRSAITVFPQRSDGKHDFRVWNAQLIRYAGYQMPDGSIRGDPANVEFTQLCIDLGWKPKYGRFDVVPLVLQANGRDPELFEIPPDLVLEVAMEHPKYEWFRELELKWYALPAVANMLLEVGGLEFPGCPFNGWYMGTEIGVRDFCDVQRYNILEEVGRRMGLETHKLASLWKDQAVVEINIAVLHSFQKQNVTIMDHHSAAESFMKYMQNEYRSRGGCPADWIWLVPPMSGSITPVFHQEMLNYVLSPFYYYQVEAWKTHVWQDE

On to Cyanocobalamin, for which, in assay [1] (setting [6]), the “Estimated ED50 NOS1” value was 72.0 µM. Moreover, the “Estimated ED50 NOS2” value in assay [2] (setting [6]) was 1620.0 µM. Also, in assay [3], the “Estimated ED50 NOS3” value was 519.0 µM.
For the molecule `C/C1=C2/[N-][C@H]([C@H](CC(N)=O)[C@@]2(C)CCC(=O)NC[C@@H](C)OP(=O)([O-])O[C@H]2[C@@H](O)[C@@H](n3cnc4cc(C)c(C)cc43)O[C@@H]2CO)[C@]2(C)N=C(/C(C)=C3N=C(/C=C4N=C1[C@@H](CCC(N)=O)C\4(C)C)[C@@H](CCC(N)=O)[C@]\3(C)CC(N)=O)[C@@H](CCC(N)=O)[C@]2(C)CC(N)=O.[CH2-][C@H]1O[C@@H](n2cnc3c(N)ncnc32)[C@H](O)[C@@H]1O.[Co]` [Adenosylcobalamin], the results for the “Estimated ED50 NOS1” value in assay [1] (setting [7]) and in assay [1] (setting [8]) were 6.4 µM and 498.0 µM, respectively. Besides, the results for the “Estimated ED50 NOS2” value in assay [2] (setting [7]) and in assay [2] (setting [8]) were 60.0 µM and 2148.0 µM, respectively.
Turning to `CC1(C)N([O])C(c2ccc(C(=O)[O-])cc2)=[N+]([O-])C1(C)C.[K+]` [Carboxy-PTIO, 2-(4-Carboxyphenyl)-4,4,5,5-tetramethylimidazoline-1-oxyl-3-oxide (potassium salt)], in assay [1] (setting [6]), the “Estimated ED50 NOS1” value was 1360.0 µM. Further, the “Estimated ED50 NOS2” value in assay [2] (setting [6]) was 1359.0 µM.
Turning to `C/C1=C2/[N-][C@H]([C@H](CC(N)=O)[C@@]2(C)CCC(=O)NC[C@@H](C)OP(=O)([O-])O[C@H]2[C@@H](O)[C@@H](n3cnc4cc(C)c(C)cc43)O[C@@H]2CO)[C@]2(C)N=C(/C(C)=C3N=C(/C=C4N=C1[C@@H](CCC(N)=O)C\4(C)C)[C@@H](CCC(N)=O)[C@]\3(C)CC(N)=O)[C@@H](CCC(N)=O)[C@]2(C)CC(N)=O.[Co+3].[OH-]` [Hydroxocobalamin], in assay [1] (setting [6]), the “Estimated ED50 NOS1” value is 5.7 µM. Further, the “Estimated ED50 NOS2” value in assay [2] (setting [6]) is 21.1 µM. Also, the “Estimated ED50 NOS3” value in assay [3] was 9.1 µM.
Turning to `C/C1=C2/[N-]C([C@H](CC(N)=O)[C@@]2(C)CCC(=O)NCC(C)O)[C@]2(C)N=C(/C(C)=C3N=C(/C=C4N=C1[C@@H](CCC(N)=O)C\4(C)C)[C@@H](CCC(N)=O)[C@]\3(C)CC(N)=O)[C@@H](CCC(N)=O)[C@]2(C)CC(N)=O.[C-]#N.[C-]#N.[Co]` (stereo partly drawn) [Dicyanocobinamide], in assay [1] (setting [6]), the “Estimated ED50 NOS1” value is 0.23 µM. In addition, the “Estimated ED50 NOS2” value in assay [2] (setting [6]) was 2.29 µM. The “Estimated ED50 NOS3” value in assay [3] was 0.33 µM. Also, in assay [4], the “NO production by cells” value is reported as “dose-dependent inhibition”. Besides, in assay [5], the “Effect on CO-induced spectral changes (ferrous-CO adduct formation)” value is recorded as “markedly diminished”.
On to `C/C1=C2/[N-][C@H]([C@H](CC(N)=O)[C@@]2(C)CCC(=O)NC[C@@H](C)O)[C@]2(C)N=C(/C(C)=C3N=C(/C=C4N=C1[C@@H](CCC(N)=O)C\4(C)C)[C@@H](CCC(N)=O)[C@]\3(C)CC(N)=O)[C@@H](CCC(N)=O)[C@]2(C)CC(N)=O.[Co+3]` [Cobinamide], for which the “Estimated ED50 NOS1” value in assay [1] (setting [6]) is 15.0 µM. The “Estimated ED50 NOS2” value in assay [2] (setting [6]) is 50.0 µM. Besides, the “Estimated ED50 NOS3” value in assay [3] was 43.0 µM.
As to `C/C1=C2N=C(/C=C3N=C(/C(C)=C4\[N-]C(C(CC(N)=O)C4(C)CCC(=O)NCC(C)OP(=O)([O-])OC4C(CO)OC(n5cnc6cc(C)c(C)cc65)C4O)C4(C)N=C1C(CCC(N)=O)C4(C)CC(N)=O)C(CCC(N)=O)C\3(C)C)C(CCC(N)=O)C/2(C)CC(N)=O.NC(CCC(=O)NC(C[S-])C(=O)NCC(=O)O)C(=O)O.[Co+3]` (stereo not drawn) [Glutathionylcobalamin], the “Estimated ED50 NOS1” value in assay [1] (setting [6]) is 9.6 µM. Also, the “Estimated ED50 NOS2” value in assay [2] (setting [6]) is 29.0 µM. Moreover, in assay [3], the “Estimated ED50 NOS3” value was 41.0 µM.
Consider `C/C1=C2/[N-][C@H]([C@H](CC(N)=O)[C@@]2(C)CCC(=O)NC[C@H](C)OP(=O)([O-])O[C@H]2[C@@H](O)[C@@H](n3cnc4cc(C)c(C)cc43)O[C@@H]2CO)[C@]2(C)N=C(/C(C)=C3N=C(/C=C4N=C1[C@@H](CCC(N)=O)C\4(C)C)[C@@H](CCC(N)=O)[C@]\3(C)CC(N)=O)[C@@H](CCC(N)=O)[C@]2(C)CC(N)=O.[CH3-].[Co+3]` [Methylcobalamin], for which the “Estimated ED50 NOS1” value was 5.9 µM in assay [1] (setting [7]) and 576.0 µM in assay [1] (setting [8]). In addition, the “Estimated ED50 NOS2” value is 63.0 µM in assay [2] (setting [7]) and 231.0 µM in assay [2] (setting [8]).
